Here are results for 16 compounds from ChEMBL document CHEMBL3414423, “Jatrophane diterpenes as inhibitors of chikungunya virus replication: structure-activity relationship and discovery of a potent lead” (J Nat Prod, 2014).

The nature of data set [1]: Selectivity index, ratio of CC50 for African green monkey Vero cells to EC50 for Chikungunya virus 899 infected in African green monkey Vero cells. Format: toxicity, cell-based. The following applies: read-out: Ratio CC50/EC50.
Data set [2] in a line: Cytotoxicity against African green monkey Vero cells assessed as inhibition of overall cell metabolism after 6 to 7 days by MTS assay. Format: ADME, cell-based. Particulars: chlorocebus sabaeus. In a few lines:
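Uninfected Vero cells (25 000/well) with compound serial dilutions in MEM with 2% FCS, 37 °C, 6−7 days. Readout 5% MTS for 1.5 h, absorbance 498 nm. CC50 is the concentration calculated to inhibit overall cell metabolism by 50%, from dose−response curves. Median ± median absolute deviation, ≥3 independent assays.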
Background: Tetrazolium assays rely on reduction of a dye to a coloured formazan, in cell work by metabolically active cells.

For another data set, the system named is Semliki Forest virus. Briefly: Antiviral activity against Semliki forest virus Vietnam infected in African green monkey Vero cells assessed as inhibition of virus-induced cell death after 6 to 7 days by MTS assay. Type of data set: functional, organism-based.
The subject of the next data set is Chikungunya virus. Briefly: Antiviral activity against Chikungunya virus 899 infected in African green monkey Vero cells assessed as inhibition of virus-induced cell death after 6 to 7 days by MTS assay. Format: functional, cell-based. The following applies: Chikungunya virus, 899, Vero.
Data set [3] is described as follows: Selectivity index, ratio of CC50 for African green monkey Vero cells to EC50 for Semliki forest virus Vietnam infected in African green monkey Vero cells. Particulars: read-out: Ratio CC50/EC50. Type of data set: toxicity, cell-based.
Data set [4] in a line: Cytotoxicity against human MT4 cells assessed as inhibition of overall cell metabolism after 5 days by MTT assay. Type of data set: ADME, cell-based. Put shortly: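 Mock-infected MT-4 cells in triplicate wells with serial 5-fold compound dilutions run alongside the infected series. Viability read by MTT formazan 5 days later; CC50 from the concentration-response. Median ± median absolute deviation, ≥3 independent assays.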

Data set [5] concerns Human immunodeficiency virus 2. Briefly: Antiviral activity against Human immunodeficiency virus type 2 ROD infected in human MT4 cells assessed as inhibition of virus replication after 5 days by MTT assay. Type of data set: functional, organism-based. Particulars: Human immunodeficiency virus 2, ISOLATE ROD, MT4, 120 h. Put shortly:
(§1)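 MT-4 cells ([…] suspension) infected with HIV-1 IIIB or HIV-2 ROD at 100−300 CCID50, with serial 5-fold compound dilutions in triplicate. Viability read by MTT reduction 5 days after infection. SI = CC50 MT-4/IC50. Median ± median absolute deviation, ≥3 independent assays.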

The nature of data set [6]: Selectivity index, ratio of CC50 for African green monkey Vero cells to EC50 for Sindbis virus HRsp infected in African green monkey Vero cells. Format: toxicity, cell-based. The following applies: read-out: Ratio CC50/EC50.
The test system of the next data set is Sindbis virus. Briefly: Antiviral activity against Sindbis virus HRsp infected in African green monkey Vero cells assessed as inhibition of virus-induced cell death after 6 to 7 days by MTS assay. Format: functional, organism-based.
In data set [7] the test system is Human immunodeficiency virus 1. Briefly: Antiviral activity against Human immunodeficiency virus 1 3b infected in human MT4 cells assessed as inhibition of virus replication after 5 days by MTT assay. Type of data set: functional, organism-based. The following applies: MT4, 120 h. In a few lines:
as §1

Data set [8] is described as follows: Selectivity index, ratio of CC50 for human MT4 cells to IC50 for Human immunodeficiency virus 1 3b infected in human MT4 cells. Type of data set: functional. Put shortly:
as §1

Data set [9] in a line: Selectivity index, ratio of CC50 for human MT4 cells to IC50 for Human immunodeficiency virus type 2 ROD infected in human MT4 cells. Type of data set: functional. Put shortly:
as §1

Data set [10] can be described thus: Cytotoxicity against human MT2 cells assessed as cell viability incubated for 2 weeks with every 48 to 72 hrs of compound washed out measured on day 2, 6, 10, 14 by CellTiter Glo luminescence assay. Type of data set: cell-based. For orientation: In ATP-based viability assays light output follows the ATP content of the culture.
In data set [11] the test system is Human immunodeficiency virus 1. Briefly: Antiviral activity against recombinant Human immunodeficiency virus 1 NL4.3 containing Renilla gene infected in CD3/IL2-activated human MT2 cells assessed as inhibition of virus replication pretreated for 2 hrs followed by viral infection for additional 2 hrs measured after 48 hrs by Renilla-luciferase reporter gene assay. Format: functional, organism-based. Particulars: Human immunodeficiency virus 1, NL4.3, MT2.

For orientation: CC50 means the concentration that lowers cell viability or growth by half. The EC50 is the midpoint of the concentration-response curve. By IC50 is commonly meant the concentration at which inhibition is half-maximal. `C=C1[C@H](OC(C)=O)[C@H]2[C@@H](OC(=O)c3ccccc3)[C@@H](C)C[C@]2(O)[C@H](O)[C@H](C)/C=C/C(C)(C)C(=O)[C@H](OC(=O)C(C)CC)[C@H]1OC(C)=O` (stereo partly specified): the selectivity ratio was above 1.7 in data set [1], above 2.5 in data set [3] and above 3.7 in [6]. Further, in data set [2], the CC50 is above 190 µM. Also, the EC50 in the data set on Semliki Forest virus was 76 µM; in the data set with Chikungunya virus it was 111 µM; with Sindbis virus, 51 µM. Further, in data set [4], the CC50 at 120 h is above 33 µM. For the same compound, the IC50 in data set [5] and in data set [7] was above 76 µM each time.

`C=C1[C@H](OC(C)=O)[C@H]2[C@@H](OC(C)=O)[C@](C)(O)C[C@]2(OC(C)=O)C(=O)[C@H](C)/C=C/C(C)(C)C(=O)[C@H](OC(=O)/C(C)=C/C)[C@H]1OC(C)=O`: the “Ratio CC50/IC50” value in [8] is recorded as above 96; in [9], above 751. Moreover, the selectivity ratio in data set [1] amounted to 208; in [6] it was 3.6. In addition, the CC50 in [2] was determined as 159 µM. The values for the EC50 with Semliki Forest virus, with Chikungunya virus and in the data set on Sindbis virus were above 116 µM, 0.76 µM and 44 µM, respectively. The CC50 at 120 h in data set [4] is above 32 µM. Also, the IC50 in [5] stood at 0.043 µM; in data set [7], 0.34 µM.

Turning to `CCN(CC)CCCC(C)Nc1ccnc2cc(Cl)ccc12` (stereo unspecified) [CHLOROQUINE], the EC50 in the data set on Chikungunya virus amounted to 10 µM.

As for `Cc1cn([C@H]2C[C@H](N=[N+]=[N-])[C@@H](CO)O2)c(=O)[nH]c1=O` [ZIDOVUDINE], in data set [4], the CC50 at 120 h was above 25 µM. In data set [5], the IC50 was 0.006 µM.

Take `C=C1[C@H](OC(C)=O)[C@H]2[C@@H](OC(C)=O)[C@](C)(OC(C)=O)C[C@]2(OC(C)=O)C(=O)[C@H](C)/C=C/C(C)(C)C(=O)[C@H](OC(C)=O)[C@H]1OC(C)=O`: in data set [1], the selectivity ratio is above 2.6. Further, the CC50 at 336 h in [10] is above 100 µM. In addition, the figures for the IC50 in data set [11], in data set [5] and in data set [7] were 0.002 µM, 5.9 µM and 37.1 µM, respectively. In [2], the CC50 is above 154 µM. Moreover, the EC50 is above 115 µM in the data set with Semliki Forest virus, 60 µM in the data set with Chikungunya virus and above 154 µM with Sindbis virus. In addition, in [9], the “Ratio CC50/IC50” value was above 5.5. Further, the CC50 at 120 h in data set [4] was above 33 µM.

`Nc1ccn([C@@H]2CS[C@H](CO)O2)c(=O)n1` [LAMIVUDINE]: the “Ratio CC50/IC50” value in [8] is reported as above 22; in [9], above 5.6. Also, the CC50 at 120 h in data set [4] was above 87 µM.

On to `C=C1[C@H](OC(C)=O)[C@H]2[C@@H](OC(=O)c3ccccc3)[C@@H](C)C[C@]2(O)[C@H](O)[C@H](C)/C=C/C(C)(C)C(=O)[C@H](OC(=O)C(C)C)[C@H]1OC(C)=O`, for which the results for the selectivity ratio in [1], in data set [3] and in [6] were 2.8, 2.9 and 2.1, respectively. Besides, the CC50 in data set [2] was 60 µM. Moreover, the EC50 with Semliki Forest virus was determined as 20.5 µM; in the data set with Chikungunya virus it was 21 µM; in the data set on Sindbis virus, 28.8 µM. Also, the CC50 at 120 h in data set [4] was above 16 µM. Also, the IC50 in [5] and in [7] was above 39 µM throughout.

Regarding `C=C1[C@H](OC(C)=O)[C@H]2[C@@H](OC(C)=O)[C@](C)(OC(C)=O)C[C@]2(OC(C)=O)C(=O)[C@H](C)/C=C/C(C)(C)C(=O)[C@H](OC(=O)c2ccccc2)[C@H]1OC(C)=O`, in data set [1], the selectivity ratio is above 2.9. In addition, the CC50 in data set [2] is above 50 µM. The EC50 in the data set on Semliki Forest virus is above 140 µM; with Chikungunya virus it was 17.1 µM; in the data set with Sindbis virus, above 140 µM. Moreover, the “Ratio CC50/IC50” value in data set [9] is listed as above 1. Also, in data set [4], the CC50 at 120 h was above 36 µM. Further, the IC50 was 34.7 µM in [5] and above 70 µM in [7].

For the compound `C=C1[C@H](OC(C)=O)[C@H]2[C@@H](OC(C)=O)[C@](C)(O)C[C@]2(OC(C)=O)C(=O)[C@H](C)/C=C/C(C)(C)C(=O)[C@H](OC(=O)c2ccccc2)[C@H]1OC(C)=O`, in data set [1], the selectivity ratio was determined as 29. Moreover, in data set [2], the CC50 was 125 µM. The values for the EC50 in the data set with Semliki Forest virus, in the data set on Chikungunya virus and in the data set on Sindbis virus were above 165 µM, 4.3 µM and above 165 µM, respectively. Moreover, in [9], the “Ratio CC50/IC50” value is above 2.8. Further, the CC50 at 120 h in [4] was above 30 µM. The IC50 was 10.9 µM in [5] and above 59 µM in data set [7].

In the case of `C=C1[C@H](OC(C)=O)[C@H]2[C@@H](OC(C)=O)[C@](C)(O)C[C@]2(OC(C)=O)C(=O)[C@H](C)/C=C/C(C)(C)C(=O)[C@H](OC(C)=O)[C@H]1OC(C)=O`, in the data set with Chikungunya virus, the EC50 was above 164 µM.

Take `C=C1[C@H](OC(C)=O)[C@H]2[C@@H](OC(=O)c3ccccc3)[C@@H](C)C[C@]2(O)[C@H](OC(C)=O)[C@H](C)/C=C/C(C)(C)C(=O)[C@H](O)[C@H]1OC(C)=O`: the selectivity ratio in [1] was 1.9. In addition, the CC50 in data set [2] was found to be 150 µM. Also, the EC50 is above 163 µM in the data set on Semliki Forest virus, 80 µM with Chikungunya virus and above 163 µM in the data set on Sindbis virus. Moreover, the “Ratio CC50/IC50” value in data set [9] was below 0.9. Moreover, the CC50 at 120 h in data set [4] is above 31 µM. The figures for the IC50 in data set [5] and in data set [7] were 32.5 µM and above 81 µM, respectively.

Take `O=c1[nH]cnc2c1ncn2[C@H]1CC[C@@H](CO)O1` [DIDANOSINE]: the “Ratio CC50/IC50” value is on record as above 4.6 in data set [8] and above 5.2 in data set [9]. For the same compound, the CC50 at 120 h in data set [4] was above 50 µM. Also, the figures for the IC50 in data set [5] and in data set [7] were 9.6 µM and 10.8 µM, respectively.

With `C=C1[C@H](OC(C)=O)[C@H]2[C@@H](OC(C)=O)[C@](C)(O)C[C@]2(OC(C)=O)C(=O)[C@H](C)/C=C/C(C)(C)C(=O)[C@H](OC(=O)C(C)C)[C@H]1OC(C)=O`, in [2], the CC50 is above 196 µM. Moreover, the EC50 was above 157 µM in the data set on Semliki Forest virus, above 196 µM in the data set with Chikungunya virus and above 157 µM with Sindbis virus. In addition, the CC50 at 120 h in data set [4] is above 32 µM. For the same compound, the IC50 in [5] and in data set [7] was above 79 µM throughout.

Consider `Cc1ccnc2c1NC(=O)c1cccnc1N2C1CC1` [NEVIRAPINE], for which the CC50 at 120 h in data set [4] is above 15 µM. Moreover, the IC50 in data set [5] is above 15 µM.

Regarding `C=C1[C@H](OC(C)=O)[C@H]2[C@@H](OC(=O)c3ccccc3)[C@@H](C)C[C@]2(O)[C@H](O)[C@H](C)/C=C/C(C)(C)C(=O)[C@H](OC(C)=O)[C@H]1OC(C)=O`, the results for the selectivity ratio in [1], in data set [3] and in data set [6] were 7.8, 2.4 and 5, respectively. The CC50 in data set [2] was determined as 151 µM. The results for the EC50 in the data set with Semliki Forest virus, with Chikungunya virus and in the data set with Sindbis virus were 62 µM, 19.5 µM and 30.1 µM, respectively. Moreover, the “Ratio CC50/IC50” value in data set [9] is on record as above 6. The half-maximal cytotoxic concentration (CC50) at 120 h in [4] was above 31 µM. In addition, the IC50 in [5] is 5.2 µM; in data set [7] it was above 38 µM.

On to `C=C1[C@H](OC(C)=O)[C@H]2[C@@H](OC(C)=O)[C@](C)(OC(C)=O)C[C@]2(OC(C)=O)C(=O)[C@H](C)/C=C/C(C)(C)C(=O)[C@H](OC(=O)/C(C)=C/C)[C@H]1OC(C)=O`, for which the “Ratio CC50/IC50” value in [8] is recorded as above 1.6; in data set [9] it was above 18. The selectivity ratio in data set [1] is 8.3. Moreover, the CC50 in data set [2] came to 145 µM. Further, the EC50 was above 145 µM in the data set on Semliki Forest virus, 17.4 µM in the data set on Chikungunya virus and above 145 µM in the data set on Sindbis virus. In addition, the CC50 at 120 h in [4] was above 35 µM. The IC50 in data set [5] was found to be 2 µM; in [7] it was 21.5 µM.
